{
  "source": "ChEMBL document CHEMBL1649109",
  "about": "“Antiparasitic activities and toxicities of individual enantiomers of the 8-aminoquinoline 8-[(4-amino-1-methylbutyl)amino]-6-methoxy-4-methyl-5-[3,4-dichlorophenoxy]quinoline succinate” (Antimicrob Agents Chemother, 2008)",
  "key": {"[1]": {"test_system": "Leishmania donovani", "experiment": "Antileishmanial activity against Leishmania donovani HU3 infected in mouse assessed as inhibition of parasites in liver at 100 mg/kg/day, po treated for 5 days administered 7 days postinfection measured after 14 days", "type": "functional", "procedure,_shortened": "(§1)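 L. donovani HU3 amastigotes, 1 × 10^7 given IV to mice. From day 7 post-infection, dosed orally once daily for 5 days in 0.25% methylcellulose-10% ethanol; reference stibogluconate given SC. Mice killed at day 14 post-infection. Parasite burden counted on liver impression smears against untreated controls. ED50 from linear regression, with 95% confidence limits.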"}, "[2]": {"test_system": "Plasmodium berghei", "experiment": "Antimalarial activity against Plasmodium berghei KBG-173 infected in Swiss(CD-1) mouse assessed as parasitemia at 0.25 mg/kg/day, po treated for 3 days measured on day 6"}, "[3]": {"test_system": "Pneumocystis carinii", "experiment": "Antimicrobial activity against Pneumocystis carinii infected BALB/c mouse at 0.25 mg/kg/day, po after 21 days administered 4 weeks postinfection by Giemsa staining method", "type": "functional, organism-based", "procedure,_shortened": "(§2)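 Female BALB/c mice, 6-8 weeks, immunosuppressed with dexamethasone […] in drinking water, then inoculated transtracheally with 10^6 P. carinii. From 4 weeks post-inoculation, drug given in drinking water for 3 weeks, 10 mice/group, intake monitored. Lung impression smears stained with Giemsa or methenamine silver, read blinded. Graded 0-5 on a log scale; group mean ± SE.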"}, "[4]": {"test_system": "Canis familiaris", "experiment": "Toxicity in Beagle dog assessed as increase in methemoglobin level at 6.4 mg/kg/day, po between 7 to 11 days", "type": "organism-based, Canis lupus familiaris", "set-up": "route oral", "details": "in vivo", "procedure,_shortened": "(§3)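 Beagle dogs, 8-9 months old, given drug as bulk powder in gelatin capsules orally on days 1-4, at 0.0116 mmol/kg/day as base. Daily clinical observation. Methemoglobin measured by co-oximetry from jugular or cephalic blood, predose on days 1, 2 and 4, then through day 29.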"}, "[5]": {"test_system": "Leishmania donovani", "experiment": "Antileishmanial activity against Leishmania donovani HU3 infected in mouse assessed as inhibition of parasites in liver at 10 mg/kg/day, po treated for 5 days administered 7 days postinfection measured after 14 days post-infection", "type": "functional", "procedure,_shortened": "as §1"}, "[6]": {"test_system": "Plasmodium berghei", "experiment": "Antimalarial activity against Plasmodium berghei KBG-173 infected in Swiss(CD-1) mouse assessed as mean survival time at 1 mg/kg/day, po treated for 3 days", "type": "functional", "procedure,_shortened": "(§4)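 CD-1 mice, 5 weeks old, male or female, groups of five, infected with 5 × 10^4 P. berghei KBG-173 parasitized erythrocytes. Drug in 0.5% hydroxyethylcellulose/0.1% Tween 80, given orally once daily on days 3, 4 and 5 post-infection. Parasitemia from blood films on day +6. Read-out also includes increase in mean survival time over controls and survivors at day +34.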"}, "[7]": {"test_system": "Plasmodium berghei", "experiment": "Antimalarial activity against Plasmodium berghei KBG-173 infected in Swiss(CD-1) mouse assessed as survival at 1 mg/kg/day, po treated for 3 days measured on day 34", "type": "functional, organism-based", "procedure,_shortened": "as §4"}, "[8]": {"test_system": "Leishmania donovani", "experiment": "Antileishmanial activity against Leishmania donovani HU3 infected in mouse assessed as inhibition of parasites in liver at 5 mg/kg/day, po treated for 5 days administered 7 days postinfection measured after 14 days post-infection", "type": "functional", "procedure,_shortened": "as §1"}, "[9]": {"test_system": "Plasmodium berghei", "experiment": "Antimalarial activity against Plasmodium berghei KBG-173 infected in Swiss(CD-1) mouse assessed as mean survival time at 0.25 mg/kg/day, po treated for 3 days", "type": "functional", "procedure,_shortened": "as §4"}, "[10]": {"test_system": "Pneumocystis carinii", "experiment": "Antimicrobial activity against Pneumocystis carinii infected BALB/c mouse at 1.3 mg/kg/day, po after 21 days administered 4 weeks postinfection by Giemsa staining method", "type": "functional, organism-based", "procedure,_shortened": "as §2"}, "[11]": {"test_system": "Pneumocystis carinii", "experiment": "Antimicrobial activity against Pneumocystis carinii infected BALB/c mouse at 1.3 mg/kg/day, po after 21 days administered 4 weeks postinfection by Giemsa staining", "type": "functional, organism-based", "procedure,_shortened": "as §2"}, "[12]": {"test_system": "Canis familiaris", "experiment": "Toxicity in Beagle dog assessed as survival at 5.3 mg/kg/day, po after 4 days", "type": "organism-based, Canis lupus familiaris", "set-up": "route oral", "details": "in vivo, 96 h", "procedure,_shortened": "as §3"}, "[13]": {"test_system": "Plasmodium berghei", "experiment": "Antimalarial activity against Plasmodium berghei KBG-173 infected in Swiss(CD-1) mouse assessed as survival at 0.25 mg/kg/day, po treated for 3 days measured on day 34", "type": "functional, organism-based", "procedure,_shortened": "as §4"}, "[14]": {"test_system": "Canis familiaris", "experiment": "Toxicity in Beagle dog assessed as survival at 6.7 mg/kg/day, po after 4 days", "type": "organism-based, Canis lupus familiaris", "set-up": "route oral", "details": "in vivo, 96 h", "procedure,_shortened": "as §3"}, "[15]": {"test_system": "Canis familiaris", "experiment": "Toxicity in Beagle dog assessed as survival at 6.4 mg/kg/day, po after 4 days", "type": "organism-based, Canis lupus familiaris", "set-up": "route oral", "details": "in vivo, 96 h", "procedure,_shortened": "as §3"}, "[16]": {"test_system": "Leishmania donovani", "experiment": "Antileishmanial activity against Leishmania donovani HU3 infected in mouse assessed as inhibition of parasites in liver at 0.4 mg/kg/day, po treated for 5 days administered 7 days postinfection measured after 14 days post-infection", "type": "functional", "procedure,_shortened": "as §1"}, "[17]": {"test_system": "Pneumocystis carinii", "experiment": "Antimicrobial activity against Pneumocystis carinii infected BALB/c mouse at 0.25 mg/kg/day, po after 21 days administered 4 weeks postinfection by methenamine silver nitrate staining method", "type": "functional, organism-based", "procedure,_shortened": "as §2"}, "[18]": {"test_system": "Mus musculus", "experiment": "Toxicity in Plasmodium berghei KBG-173 infected Swiss(CD-1) mouse at 64 mg/kg/day, po treated for 3 days", "type": "organism-based", "set-up": "route oral", "details": "in vivo, 72 h", "procedure,_shortened": "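CD-1 mice infected with 5 × 10^4 P. berghei KBG-173 parasitized erythrocytes. Drug in 0.5% hydroxyethylcellulose/0.1% Tween 80, given orally on days 3-5 post-infection, 7 mice per dose. Blood films on day +6 and weekly to day +60. Mortality tabulated for 60 days; blood-film-negative survivors counted as cured.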"}, "[19]": {"test_system": "Plasmodium berghei", "experiment": "Antimalarial activity against Plasmodium berghei KBG-173 infected in Swiss(CD-1) mouse assessed as parasitemia at 1 mg/kg/day, po treated for 3 days measured on day 6"}, "[20]": {"test_system": "Pneumocystis carinii", "experiment": "Antimicrobial activity against Pneumocystis carinii infected BALB/c mouse at 0.1 mg/kg/day, po after 21 days administered 4 weeks postinfection by methenamine silver nitrate staining method", "type": "functional, organism-based"}, "[21]": {"test_system": "Pneumocystis carinii", "experiment": "Antimicrobial activity against Pneumocystis carinii infected BALB/c mouse at 2 mg/kg/day, po after 21 days administered 4 weeks postinfection by methenamine silver nitrate staining method", "type": "functional, organism-based"}, "[22]": {"test_system": "Canis familiaris", "experiment": "Toxicity in Beagle dog assessed as increase in methemoglobin level at 5.3 mg/kg/day, po measured on day 5", "type": "organism-based, Canis lupus familiaris", "set-up": "route oral", "details": "in vivo", "procedure,_shortened": "(§5)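 Male beagles aged 8–9 months (n = 2) received oral primaquine diphosphate as bulk drug in gelatin capsules on days 1–4 (0.0116 mmol/kg/day as base), dosed by day-1 body weight. Jugular or cephalic blood was drawn before dosing on days 1, 2 and 4, then on days 5, 7, 9, 11, 15, 18, 21, 25 and 29. Methemoglobin was measured by co-oximeter absorbance at four wavelengths.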"}, "[23]": {"test_system": "Canis familiaris", "experiment": "Toxicity in Beagle dog assessed as methemoglobin level at 5.3 mg/kg/day, po after 2 weeks", "type": "organism-based, Canis lupus familiaris", "set-up": "route oral", "details": "in vivo, 336 h", "procedure,_shortened": "as §5"}, "[24]": {"test_system": "Pneumocystis carinii", "experiment": "Antimicrobial activity against Pneumocystis carinii infected BALB/c mouse at 2 mg/kg/day, po after 21 days administered 4 weeks postinfection by Giemsa staining method", "type": "functional, organism-based"}},
  "note": "Active and inactive are the calls of the source. The calls are words filed in the database; no cut-off is given here.",
  "data": [
    {"compound": "COc1cc(NC(C)CCCN)c2nccc(C)c2c1Oc1ccc(Cl)c(Cl)c1.O=C(O)CCC(=O)O", "note": "(racemic)", "values": [
      {"measurement": "inhibition in vivo at 100 mg/kg/day", "setting": "[1]", "result": 99, "unit": "%"},
      {"measurement": "Activity", "setting": "[2]", "result": 4.8, "unit": "%"},
      {"measurement": "Activity", "setting": "[3]", "result": "Active"},
      {"measurement": "Activity", "setting": "[4]", "result": "Toxic"},
      {"measurement": "inhibition in vivo at 10 mg/kg/day", "setting": "[5]", "result": 99.8, "unit": "%"},
      {"measurement": "MST", "setting": "[6]", "result": 10.2, "unit": "days"},
      {"measurement": "Activity", "setting": "[7]", "result": "Active"},
      {"measurement": "inhibition in vivo at 5 mg/kg/day", "setting": "[8]", "result": 99.2, "unit": "%"},
      {"measurement": "MST", "setting": "[9]", "result": 11.6, "unit": "days"},
      {"measurement": "Activity", "setting": "[10]", "result": "Active"},
      {"measurement": "Activity", "setting": "[11]", "result": "Active"},
      {"measurement": "Activity", "setting": "[12]", "result": "Non-toxic"},
      {"measurement": "Activity", "setting": "[13]", "result": "Active"},
      {"measurement": "Activity", "setting": "[14]", "result": "Non-toxic"},
      {"measurement": "Activity", "setting": "[15]", "result": "Non-toxic"},
      {"measurement": "inhibition in vivo at 0.4 mg/kg/day", "setting": "[16]", "result": 34.1, "unit": "%"},
      {"measurement": "Activity", "setting": "[17]", "result": "Active"},
      {"measurement": "Activity", "setting": "[18]", "result": "Toxic"},
      {"measurement": "Activity", "setting": "[19]", "result": 0.1, "unit": "%"},
      {"measurement": "Activity", "setting": "[20]", "result": "Active"}
    ]},
    {"compound": "COc1cc(NC(C)CCCN)c2ncccc2c1", "note": "(centres undefined) [PRIMAQUINE]", "values": [
      {"measurement": "Activity", "setting": "[21]", "result": "inactive"},
      {"measurement": "Activity", "setting": "[22]", "result": "Toxic"},
      {"measurement": "Activity", "setting": "[23]", "result": "Non-toxic"},
      {"measurement": "Activity", "setting": "[24]", "result": "inactive"}
    ]}
  ]
}
